Bioassay records deposited in PubChem by several laboratories.
CRFR2-BP antag: antagonists of CRF-BP/CRF-R2 complex, primary screen, cell-based, HEK293, calcium dye fluorescence, uHTS. CRF-induced calcium fluorescence. inhibition, % at 11.8 µM. actives 0.59% (n = 350,000);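 active = inhibition of the ligand-induced calcium signal above about 50% at the single tested concentration, limit read from the data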
CRFBP-R2 agonist: agonists of CRF-BP/CRF-R2 complex, primary screen, cell-based, HEK293, calcium dye fluorescence, uHTS. calcium dye fluorescence (FLIPR); percent of saturating CRF peptide response. activation, % at 13.2 µM. actives 0.46% (n = 350,000). AID 588473, 2011;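 active = activation of at least 50%, plus an integration ratio under a set limit after plate pattern correction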
Rpn11 block: Rpn11 (PSMD14) deubiquitinase inhibitors, primary screen, biochemical, fluorescence polarization, uHTS | 26S proteasome non-ATPase regulatory subunit 14 (Homo sapiens), O00487 | human 26S proteasome, Ub4-pepOG fluorescence polarization; 20S core pre-blocked with epoxomicin | calls only at 20 µM | actives 0.59% (n = 360,000) | AID 588493, 2011;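 active = inhibition at 20 µM, scaled to each plate's controls, above about 33%, limit read from the data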
Target sequence (O00487 whole entry, looked up): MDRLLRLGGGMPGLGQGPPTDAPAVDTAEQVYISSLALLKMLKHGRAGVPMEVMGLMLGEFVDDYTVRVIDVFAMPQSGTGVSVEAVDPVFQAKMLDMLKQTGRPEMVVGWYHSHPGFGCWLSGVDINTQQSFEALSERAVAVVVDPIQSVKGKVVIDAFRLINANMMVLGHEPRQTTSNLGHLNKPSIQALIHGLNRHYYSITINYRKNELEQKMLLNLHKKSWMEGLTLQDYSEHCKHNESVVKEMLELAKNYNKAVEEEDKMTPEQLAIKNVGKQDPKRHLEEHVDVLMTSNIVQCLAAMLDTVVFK
TPT1 inhibitor: Candida albicans TPT1 enzyme inhibitors, primary screen, biochemical, fluorescence polarization; actives 0.81% (n = 300,000); AID 1962, 2009; recombinant caTPT1, FP RNA substrate dephosphorylation; inhibition, % at 5 µM;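 active = inhibition above the mean of all tested compounds plus 3 SD, set per screening campaign, cut at about 24% in these data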
CSN deneddyl inh: inhibitors of CSN-mediated cullin deneddylation, primary screen, biochemical, fluorescence polarization, uHTS; COP9 signalosome complex subunit 5 (Homo sapiens), Q92905; Purified CSN, SCF-Nedd8-OG deneddylation; AID 651999, 2013; inhibition, % at 12.5 µM; actives 0.38% (n = 360,000);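 active = pattern-corrected inhibition above about 35%, with an unprinted fluorescence ratio check between 0.5 and 1.5, limit read from the data, passing the limit was not always enough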
Target sequence (Q92905 whole entry, looked up, one chain of several): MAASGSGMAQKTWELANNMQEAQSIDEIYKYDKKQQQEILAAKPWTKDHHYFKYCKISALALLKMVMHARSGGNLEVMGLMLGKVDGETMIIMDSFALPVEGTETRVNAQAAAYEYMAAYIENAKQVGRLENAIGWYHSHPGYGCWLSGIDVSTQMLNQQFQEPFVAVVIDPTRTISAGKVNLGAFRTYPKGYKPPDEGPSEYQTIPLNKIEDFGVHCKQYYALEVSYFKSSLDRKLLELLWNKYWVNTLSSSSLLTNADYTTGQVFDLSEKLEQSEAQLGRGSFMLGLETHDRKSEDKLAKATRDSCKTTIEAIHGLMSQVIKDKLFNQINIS
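Material: purified human Csn5 enzyme expressed in HEK293T cells / Medium: Tris buffer pH 7.5, NaCl, DTT, Tween-20, trehalose, ovalbumin / Compound dosing: 12.5 µM single point / Schedule: 90 min incubation of compound, enzyme and substrate at room temperature / Signal: fluorescence polarization of the substrate / Control set: no-enzyme wells high, enzyme-with-substrate wells low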
HNF4A DNA FP: change in binding of human HNF4A to DNA, primary screen, biochemical, fluorescence polarization, FITC-DNA. 1 h. activity change, % at 10 µM. actives 0.3% (n = 360,000); in the data active = activity change above about 30%, passing the limit was not always enough
A number is an active result. Only some compounds are listed: those with a hit (about 2.3% of all), similar ones and a draw of the others.

For COc1ccc(CNC(=O)CN(C)S(=O)(=O)c2ccc3c(c2)n(C)c(=O)c(=O)n3C)cc1 the results were CRFR2-BP antag 69, CRFBP-R2 agonist inactive, Rpn11 block inactive, TPT1 inhibitor inactive, CSN deneddyl inh inactive and HNF4A DNA FP inactive.
COC(=O)c1c(NC(=O)c2ccco2)sc2c1CCC2 was read as CRFR2-BP antag inactive, CRFBP-R2 agonist inactive, Rpn11 block inactive, TPT1 inhibitor inactive, CSN deneddyl inh inactive and HNF4A DNA FP 64.
`CCn1c(CCNC(=O)c2ccc(C)cc2)nnc1SCc1ccc(Cl)c(Cl)c1` gave CRFR2-BP antag inactive, CRFBP-R2 agonist inactive, Rpn11 block inactive, TPT1 inhibitor inactive, CSN deneddyl inh inactive and HNF4A DNA FP inactive.
`CCCCc1nnc2c(N(C)S(=O)(=O)c3ccccc3)nc3ccccc3n12` gave CRFR2-BP antag 59, CRFBP-R2 agonist inactive, Rpn11 block inactive, TPT1 inhibitor inactive, CSN deneddyl inh inactive and HNF4A DNA FP inactive.
`CCOP(=O)(OCC)c1nc(-c2ccc(Br)cc2)oc1N1CCCCC1` gave CRFR2-BP antag inactive, CRFBP-R2 agonist inactive, Rpn11 block inactive, TPT1 inhibitor inactive, CSN deneddyl inh inactive and HNF4A DNA FP inactive.
Cc1cccc(N(C(=O)CCC(=O)Nc2ccccn2)C(C(=O)NC(C)C)c2ccc(O)cc2)c1 (stereo not given) was read as CRFR2-BP antag inactive, CRFBP-R2 agonist inactive, Rpn11 block inactive, TPT1 inhibitor inactive, CSN deneddyl inh inactive and HNF4A DNA FP inactive.
Screening Fc1ccc(Br)cc1C1C=C(c2ccc(Br)cc2)Nc2ncnn21 (stereo not given) returned CRFR2-BP antag inactive, CRFBP-R2 agonist 102, Rpn11 block inactive, TPT1 inhibitor inactive, CSN deneddyl inh inactive and HNF4A DNA FP inactive.
Screening Nc1nc(Cl)cc(N2CCOCC2)n1 returned CRFR2-BP antag inactive, CRFBP-R2 agonist inactive, Rpn11 block inactive, TPT1 inhibitor inactive, CSN deneddyl inh inactive and HNF4A DNA FP inactive.
For CCn1c(Cc2c(C)[nH]c3ccccc23)nnc1SCC(=O)NCc1ccco1 the results were CRFR2-BP antag inactive, CRFBP-R2 agonist inactive, Rpn11 block inactive, TPT1 inhibitor inactive, CSN deneddyl inh inactive and HNF4A DNA FP inactive.
O=C(Nc1nc(-c2ccc(Cl)s2)cs1)c1ccco1 was read as CRFR2-BP antag inactive, CRFBP-R2 agonist inactive, Rpn11 block inactive, TPT1 inhibitor inactive, CSN deneddyl inh inactive and HNF4A DNA FP inactive.
COc1ccc(NC(=O)CCc2nnc3ccc(NCc4ccc5c(c4)OCO5)nn23)cc1 was read as CRFR2-BP antag inactive, CRFBP-R2 agonist inactive, Rpn11 block inactive, TPT1 inhibitor inactive, CSN deneddyl inh 35.8 and HNF4A DNA FP inactive.
Cc1c(C(=O)O)sc2nc(C)n(C)c(=O)c12 was read as CRFR2-BP antag inactive, CRFBP-R2 agonist inactive, Rpn11 block inactive, TPT1 inhibitor inactive, CSN deneddyl inh inactive and HNF4A DNA FP inactive.
For Clc1ccc(C2=Nc3cc(Cl)ccc3OC2)cc1 the results were CRFR2-BP antag inactive, CRFBP-R2 agonist inactive, Rpn11 block inactive, TPT1 inhibitor inactive, CSN deneddyl inh inactive and HNF4A DNA FP 68.
For Cc1oc(-c2ccccc2Cl)nc1CSc1nc2c(c(=O)[nH]1)CCCC2 the results were CRFR2-BP antag inactive, CRFBP-R2 agonist inactive, Rpn11 block inactive, TPT1 inhibitor inactive, CSN deneddyl inh inactive and HNF4A DNA FP inactive.
`CCOC(=O)C1=C(CCc2ccccc2)NC(=O)NC1c1cccc([N+](=O)[O-])c1` (stereo not given) gave CRFR2-BP antag 58, CRFBP-R2 agonist inactive, Rpn11 block inactive, TPT1 inhibitor inactive, CSN deneddyl inh inactive and HNF4A DNA FP inactive.
For COc1ccc(C(=O)NC(=S)Nc2ccc(CN3CCOCC3)cc2)cc1Cl the results were CRFR2-BP antag inactive, CRFBP-R2 agonist inactive, Rpn11 block inactive, TPT1 inhibitor inactive, CSN deneddyl inh inactive and HNF4A DNA FP inactive.
For COc1cccc2sc(Nc3nnc(-c4ccccc4Cl)o3)nc12 the results were CRFR2-BP antag inactive, CRFBP-R2 agonist 77, Rpn11 block inactive, TPT1 inhibitor inactive, CSN deneddyl inh inactive and HNF4A DNA FP inactive.
Screening O=c1nc(Nc2ccccc2)sc2ccc([N+](=O)[O-])cc12 returned CRFR2-BP antag inactive, CRFBP-R2 agonist inactive, Rpn11 block inactive, TPT1 inhibitor inactive, CSN deneddyl inh 43 and HNF4A DNA FP inactive.
`O=C(O)c1cccc(N/C(=N\S(=O)(=O)c2ccccc2)c2ccccc2)c1` gave CRFR2-BP antag 84, CRFBP-R2 agonist inactive, Rpn11 block inactive, TPT1 inhibitor inactive, CSN deneddyl inh inactive and HNF4A DNA FP inactive.
O=C(NCc1ccccc1)c1cc(C2CCCCN2S(=O)(=O)Cc2ccccc2)on1 (stereo not given) was read as Rpn11 block inactive, CSN deneddyl inh inactive and HNF4A DNA FP inactive.
Screening O=c1c(O)c(-c2cccs2)oc2ccc(Cl)cc12 returned CRFR2-BP antag inactive, CRFBP-R2 agonist 267, Rpn11 block inactive, TPT1 inhibitor inactive, CSN deneddyl inh inactive and HNF4A DNA FP inactive.
For COC(=O)Cc1ccc(NC(=S)NCCC(C)C)cc1 the results were CRFR2-BP antag 87.6, CRFBP-R2 agonist inactive, Rpn11 block inactive, TPT1 inhibitor inactive, CSN deneddyl inh inactive and HNF4A DNA FP inactive.
CNCC(=O)O was read as CRFR2-BP antag 77, CRFBP-R2 agonist inactive, Rpn11 block inactive, TPT1 inhibitor inactive, CSN deneddyl inh inactive and HNF4A DNA FP inactive.
`O=C(C=Cc1ccco1)c1cc(Cl)ccc1O` gave CRFR2-BP antag inactive, CRFBP-R2 agonist inactive, Rpn11 block inactive, CSN deneddyl inh inactive and HNF4A DNA FP inactive.
`CCOc1ccc(Cl)cc1S(=O)(=O)n1nnc2ccccc21` gave CRFR2-BP antag 107, CRFBP-R2 agonist inactive, Rpn11 block inactive, TPT1 inhibitor inactive, CSN deneddyl inh inactive and HNF4A DNA FP inactive.
COc1ccc(CCNC(=O)c2ccc(N(C)S(=O)(=O)c3ccc(C)cc3)cc2)cc1OC was read as CRFR2-BP antag inactive, CRFBP-R2 agonist inactive, Rpn11 block inactive, TPT1 inhibitor inactive, CSN deneddyl inh inactive and HNF4A DNA FP inactive.
CCOC(=O)c1sc(Nc2ccc(Br)cc2)nc1C was read as CRFR2-BP antag inactive, CRFBP-R2 agonist inactive, Rpn11 block inactive, TPT1 inhibitor inactive, CSN deneddyl inh inactive and HNF4A DNA FP inactive.
`O=c1[nH]c(-c2ccc(F)cc2)nc2c1sc(=S)n2-c1ccccc1` gave CRFR2-BP antag inactive, CRFBP-R2 agonist inactive, Rpn11 block inactive, TPT1 inhibitor inactive, CSN deneddyl inh inactive and HNF4A DNA FP inactive.
